Activity calls are given as the source filed them. No cut-off for these calls is given here.
Experiments:
[1] = Volume of distribution at steady state in Wistar han rat at 2 mg/kg, po and 1 mg/kg, iv; assay type: ADME, organism-based; settings: in vivo, read-out: Vdss
Outline: (§1)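 Wistar Han rats. IV dose 1 mg/kg in DMSO/PEG200/water (10:60:30), n=2. Oral dose 2 mg/kg in imwitor/tween (1:1) by gavage, n=3. Values are averages. Derived: F%, plasma clearance, Vdss, terminal half-life and oral AUC normalized to dose.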

Androgen receptor = molecular target: T1, Androgen receptor (Homo sapiens, UniProt P10275); test: Antagonist activity at human androgen receptor expressed in CHOK1 cells assessed as inhibition of D(-)-norgestrel-induced protein interaction with steroid receptor co-activator peptide after 24 hrs by beta-galactosidase reporter gene assay; assay type: cell-based, CHO-K1
T1 sequence (P10275 whole entry): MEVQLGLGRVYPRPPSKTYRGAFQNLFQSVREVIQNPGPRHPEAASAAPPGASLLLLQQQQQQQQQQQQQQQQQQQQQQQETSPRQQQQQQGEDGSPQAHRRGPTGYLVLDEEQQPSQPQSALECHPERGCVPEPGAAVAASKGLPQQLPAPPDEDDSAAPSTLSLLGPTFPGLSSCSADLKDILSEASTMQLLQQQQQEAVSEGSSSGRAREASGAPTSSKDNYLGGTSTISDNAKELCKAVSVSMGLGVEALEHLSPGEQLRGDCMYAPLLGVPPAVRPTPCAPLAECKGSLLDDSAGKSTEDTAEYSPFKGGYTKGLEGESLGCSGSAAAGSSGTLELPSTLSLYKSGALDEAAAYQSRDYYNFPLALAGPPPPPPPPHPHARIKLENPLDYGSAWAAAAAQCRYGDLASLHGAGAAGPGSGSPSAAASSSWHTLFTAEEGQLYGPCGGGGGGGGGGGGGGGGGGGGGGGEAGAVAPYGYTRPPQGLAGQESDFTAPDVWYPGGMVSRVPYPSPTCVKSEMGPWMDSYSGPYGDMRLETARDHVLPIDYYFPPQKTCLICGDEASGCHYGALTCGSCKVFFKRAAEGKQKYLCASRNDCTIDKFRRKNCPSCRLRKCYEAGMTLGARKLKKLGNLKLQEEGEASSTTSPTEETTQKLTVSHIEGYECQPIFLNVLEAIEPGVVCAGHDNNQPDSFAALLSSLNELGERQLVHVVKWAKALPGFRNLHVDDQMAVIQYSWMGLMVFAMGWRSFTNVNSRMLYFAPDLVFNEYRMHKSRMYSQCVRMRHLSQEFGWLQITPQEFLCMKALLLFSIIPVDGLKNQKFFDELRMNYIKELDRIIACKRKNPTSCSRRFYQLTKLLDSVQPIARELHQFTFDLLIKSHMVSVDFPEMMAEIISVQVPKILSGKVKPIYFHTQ

[2] = Plasma clearance in Wistar han rat at 2 mg/kg, po and 1 mg/kg, iv; assay type: ADME, organism-based; outline: as §1
Progesterone receptor = molecular target: T2, Progesterone receptor (Homo sapiens, UniProt P06401); test: Antagonist activity at human progesterone receptor beta expressed in human U2OS cells assessed as inhibition of D(-)-norgestrel-induced protein interaction with steroid receptor co-activator peptide after overnight incubation by beta-galactosidase reporter gene assay; assay type: cell-based
T2 sequence (P06401 whole entry): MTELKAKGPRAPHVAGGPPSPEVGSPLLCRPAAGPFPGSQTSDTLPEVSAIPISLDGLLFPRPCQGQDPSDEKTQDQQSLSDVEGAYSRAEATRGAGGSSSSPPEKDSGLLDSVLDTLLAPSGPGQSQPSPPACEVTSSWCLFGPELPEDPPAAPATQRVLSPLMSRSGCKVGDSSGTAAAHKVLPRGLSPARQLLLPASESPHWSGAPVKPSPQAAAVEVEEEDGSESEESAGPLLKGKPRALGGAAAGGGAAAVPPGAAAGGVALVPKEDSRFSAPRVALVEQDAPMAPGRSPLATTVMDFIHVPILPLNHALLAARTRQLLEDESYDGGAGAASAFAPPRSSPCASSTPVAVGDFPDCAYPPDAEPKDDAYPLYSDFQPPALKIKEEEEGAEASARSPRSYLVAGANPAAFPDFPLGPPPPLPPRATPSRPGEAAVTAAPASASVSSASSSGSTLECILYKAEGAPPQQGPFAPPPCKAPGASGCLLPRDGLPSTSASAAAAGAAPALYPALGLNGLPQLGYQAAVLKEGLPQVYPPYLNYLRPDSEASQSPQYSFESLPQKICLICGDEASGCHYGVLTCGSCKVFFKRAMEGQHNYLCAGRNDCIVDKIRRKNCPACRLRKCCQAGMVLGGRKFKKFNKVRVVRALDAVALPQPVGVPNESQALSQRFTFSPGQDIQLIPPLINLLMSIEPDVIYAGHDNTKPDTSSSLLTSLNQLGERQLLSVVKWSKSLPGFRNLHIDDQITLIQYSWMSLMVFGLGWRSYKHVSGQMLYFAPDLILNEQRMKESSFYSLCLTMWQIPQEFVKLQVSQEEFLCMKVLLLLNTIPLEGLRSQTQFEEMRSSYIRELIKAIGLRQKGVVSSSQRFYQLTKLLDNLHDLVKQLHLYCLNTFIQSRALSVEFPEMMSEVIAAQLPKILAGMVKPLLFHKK

[3] = Metabolic stability in rat liver microsomes assessed as compound remaining at 1 uM after 0.5 hrs; assay type: ADME; settings: read-out: Stability
[4] = molecular target: T3, Estrogen receptor (Homo sapiens) (UniProt P03372); test: Agonist activity at human estrogen receptor alpha by cell-based assay
T3 sequence (whole entry): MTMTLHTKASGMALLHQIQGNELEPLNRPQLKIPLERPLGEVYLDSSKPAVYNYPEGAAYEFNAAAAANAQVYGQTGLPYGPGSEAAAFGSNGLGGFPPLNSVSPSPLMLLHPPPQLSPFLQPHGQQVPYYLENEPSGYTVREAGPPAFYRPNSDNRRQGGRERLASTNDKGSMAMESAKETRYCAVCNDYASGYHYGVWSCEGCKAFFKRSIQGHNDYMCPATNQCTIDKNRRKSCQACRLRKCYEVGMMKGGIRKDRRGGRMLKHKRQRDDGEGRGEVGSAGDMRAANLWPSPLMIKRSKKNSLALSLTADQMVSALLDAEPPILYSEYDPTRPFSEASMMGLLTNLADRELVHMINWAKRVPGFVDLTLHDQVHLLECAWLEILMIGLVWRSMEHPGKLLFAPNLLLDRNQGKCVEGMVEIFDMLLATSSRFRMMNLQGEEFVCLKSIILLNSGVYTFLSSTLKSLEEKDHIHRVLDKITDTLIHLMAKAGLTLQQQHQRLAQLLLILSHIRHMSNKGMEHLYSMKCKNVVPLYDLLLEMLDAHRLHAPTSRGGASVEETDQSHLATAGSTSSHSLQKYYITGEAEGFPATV

[5] = molecular target: T4, Progesterone receptor (Homo sapiens) (UniProt P06401); test: Agonist activity at human progesterone receptor beta by cell-based assay
T4 sequence (whole entry): T2 sequence (P06401 whole entry)

[6] = Terminal half life in Wistar han rat at 2 mg/kg, po and 1 mg/kg, iv; assay type: ADME, organism-based; settings: in vivo, read-out: beta t1/2 (converted); outline: as §1
[7] = Metabolic stability in human liver microsomes assessed as compound remaining at 1 uM after 0.5 hrs; assay type: ADME; settings: read-out: Stability

Row | Vd [1] | IC50 (Androgen receptor) | clearance [2] | IC50 (Progesterone receptor) | remaining at 0.5 h, 1 µM [3] | Activity [4] | Activity [5] | half-life [6] | remaining at 0.5 h, 1 µM [7] | Compound
1 | 3.4 L/kg | 3 µM | 33 mL/min/kg | 3.2 µM | 41% | inactive | inactive | 1.7 h | 89% | C[C@H](c1ccc(F)cc1)N1C(=O)O[C@](Cc2ccccc2)(c2nc3cc(C(F)(F)F)ccc3[nH]2)C1=O
2 | 1.8 L/kg | 13 µM | 32 mL/min/kg | 4.9 µM | 80% | inactive | inactive | 1.6 h | 93% | C[C@H](c1ccc(F)cc1)N1C(=O)O[C@](Cc2ccccc2)(c2nc3cc(NS(C)(=O)=O)ccc3[nH]2)C1=O
3 | 4.6 L/kg | 3.1 µM | 47 mL/min/kg | 2.4 µM | 14% | inactive | inactive | 1.5 h | 55% | C[C@H](c1ccc(F)cc1)N1C(=O)O[C@](Cc2ccccc2)(c2nc3cc(Cl)ccc3[nH]2)C1=O
4 | 5 L/kg | 3.7 µM | 80 mL/min/kg | 2.9 µM | 45% | inactive | inactive | 0.94 h | 94% | C[C@H](c1ccc(F)cc1)N1C(=O)O[C@](Cc2ccccc2)(c2nc3cc(-c4cccnc4)ccc3[nH]2)C1=O
5 | 3.2 L/kg | 11 µM | 55 mL/min/kg | 8.2 µM | 44% | inactive | inactive | 1.2 h | 46% | C[C@H](c1ccc(F)cc1)N1C(=O)O[C@](Cc2ccccc2)(c2nc3c(NS(C)(=O)=O)cccc3[nH]2)C1=O
6 | 1.9 L/kg | 3.4 µM | 20 mL/min/kg | 2.8 µM | 54% | inactive | inactive | 1.2 h | 27% | Cc1nocc1-c1ccc2[nH]c([C@@]3(Cc4ccccc4)OC(=O)N([C@H](C)c4ccc(F)cc4)C3=O)nc2c1
7 | 1.6 L/kg | 3.1 µM | 19 mL/min/kg | 2.9 µM | 62% | inactive | inactive | 1.8 h | 86% | C[C@H](c1ccc(F)cc1)N1C(=O)O[C@](Cc2ccccc2)(c2nc3cc(-c4cc[nH]n4)ccc3[nH]2)C1=O
8 | 2.3 L/kg | 7.7 µM | 67 mL/min/kg | 1.9 µM | 92% | inactive | inactive | 0.69 h | 81% | C[C@H](c1ccc(F)cc1)N1C(=O)O[C@](Cc2ccccc2)(c2nc3cc(N4CCOCC4)ccc3[nH]2)C1=O

From ChEMBL document CHEMBL3576820, “Discovery of benzimidazole oxazolidinediones as novel and selective nonsteroidal mineralocorticoid receptor antagonists” (ACS Med Chem Lett, 2015)
